# In ChEMBL document CHEMBL4480452, “Molecular recognition of a branched peptide with HIV-1 Rev Response Element (RRE) RNA” (Bioorg Med Chem, 2019):
# The source made the active and inactive calls. No cut-off for these calls is given here.
# Experiments:
# [1] = target: Rev responsive element (RRE) RNA; assay: Binding affinity to HIV-1 rev response element SL-IIB RNA by 2-Aminopurine-based fluorescence spectrophotometric analysis; type: nucleic-acid assay, Human immunodeficiency virus 1
# [2] = target: Rev responsive element (RRE) RNA; assay: Binding affinity to HIV-1 rev response element SL-IIB RNA in presence of 10 times no bulge RRE RNA by 2-Aminopurine-based fluorescence spectrophotometric analysis; type: nucleic-acid assay, Human immunodeficiency virus 1
# Procedure, shortened: (§1)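 Same 2-AP titration, run with 10-fold excess of unlabeled competitor nucleic acid. Conditions: 0.1 μM refolded 2-AP RRE SL-IIB RNA, peptide 0–20 μM, pH 7.0 phosphate/KCl/MgCl2 buffer, ex 310 / em 372 nm. Kd from Hill fit, at least duplicate, SD.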
# [3] = system: Rev responsive element (RRE) RNA; assay: Binding affinity to HIV-1 NL4-3 5-32P-labeled rev response element SL-IIB RNA by RNases A and V1 based RNase protection assay; conditions: Human immunodeficiency virus 1
# [4] = target: Rev responsive element (RRE) RNA; assay: Binding affinity to HIV-1 rev response element SL-IIB RNA in presence of 10 times TAR RNA by 2-Aminopurine-based fluorescence spectrophotometric analysis; type: nucleic-acid assay, Human immunodeficiency virus 1; procedure, shortened: as §1
# [5] = target: Rev responsive element (RRE) RNA; assay: Binding affinity to HIV-1 rev response element SL-IIB RNA in presence of 10 times RRE DNA by 2-Aminopurine-based fluorescence spectrophotometric analysis; type: nucleic-acid assay, Human immunodeficiency virus 1; procedure, shortened: as §1
# [6] = system: Rev responsive element (RRE) RNA; assay: Binding affinity to SL1 and SL2 regions of 234 nucleotide long HIV-1 NL4-3 rev response element RNA by SHAPE-MaP technology assay; type: nucleic-acid assay; conditions: Human immunodeficiency virus 1
# Procedure, shortened: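 234-nt RRE RNA (5 pmol), renatured then folded at 37 °C for 15 min (70 mM Tris pH 8.0, 180 mM KCl, 8 mM MgCl2, 5% glycerol). Peptide added at 1:1 or 1:10 RNA:peptide for 15 min at 37 °C, then 1M7 for 5 min at 37 °C, with DMSO and denaturing controls. Read by MaP reverse transcription, PCR and sequencing; reactivity compared by nucleotide position.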
# [7] = system: Rev responsive element (RRE) RNA; assay: Binding affinity to internal loop and upper stem/ apical loop regions of 5-32P-labeled HIV-1 NL4-3 rev response element SL-IIB RNA by RNases A and V1 based RNase protection assay; type: nucleic-acid assay; conditions: Human immunodeficiency virus 1
# Procedure, shortened: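 5′-32P-labeled RRE SL-IIB (10 nM) with 200 nM unlabeled RNA, refolded at 95 °C for 3 min and snap-cooled. Incubated with peptide (0–20 μM) on ice for 4 h in 10 mM Tris pH 7, 100 mM KCl, 10 mM MgCl2. Digested on ice with RNase V1 (0.002 U, 10 min) or RNase A (20 ng, 1 h). Cleavage read on 12% denaturing PAGE by autoradiography.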
SMILES,Kd [1] [nM],further results
N=C(N)N[C@@H]1C[C@@H](C(=O)N2C[C@H](N)C[C@@H]2C(=O)N[C@@H](Cc2ccc(O)cc2)C(N)=O)N(C(=O)[C@H]2C[C@@H](N)CN2C(=O)[C@H](CCCCNC(=O)[C@H]2C[C@@H](N)CN2C(=O)[C@@H]2C[C@@H](NC(=N)N)CN2C(=O)[C@H]2C[C@@H](N)CN2)NC(=O)[C@H]2C[C@@H](N)CN2C(=O)[C@@H]2C[C@@H](NC(=N)N)CN2C(=O)[C@H]2C[C@@H](N)CN2)C1,720,–
N=C(N)N[C@H]1CN[C@H](C(=O)N[C@H]2CN[C@@H](C(=O)N[C@@H](Cc3cccc4ccccc34)C(=O)NCCCC[C@H](NC(=O)[C@H](Cc3cccc4ccccc34)NC(=O)[C@H]3C[C@@H](NC(=O)[C@@H]4C[C@@H](NC(=N)N)CN4)CN3)C(=O)NCCN(CC(=O)NCCN(CC(=O)N[C@@H](Cc3cccc4ccccc34)C(=O)N[C@@H](Cc3ccc(O)cc3)C(N)=O)C(=O)Cn3cnc4c(=O)[nH]c(N)nc43)C(=O)Cn3cnc4c(=O)[nH]c(N)nc43)C2)C1,660,–
N=C(N)N[C@@H]1C[C@@H](C(=O)N[C@H]2CN[C@@H](C(=O)N[C@@H](Cc3ccc(O)cc3)C(N)=O)C2)N(C(=O)CN(CCNC(=O)[C@H](CCCCNC(=O)[C@@H]2C[C@@H](NC(=N)N)CN2C(=O)[C@H]2C[C@@H](N)CN2C(=O)[C@@H](N)CCCCNC(=O)c2cnccn2)NC(=O)[C@@H]2C[C@@H](NC(=N)N)CN2C(=O)[C@H]2C[C@@H](N)CN2C(=O)[C@@H](N)CCCCNC(=O)c2cnccn2)C(=O)Cn2cnc3c(=O)[nH]c(N)nc32)C1,1110,–

# Continued, in another order:
Kd [1] [nM],SMILES,further results
1180,N=C(N)N[C@H]1CN[C@H](C(=O)N2C[C@H](N)C[C@@H]2C(=O)NCCN(CC(=O)NCCCC[C@H](NC(=O)CN(CCNC(=O)[C@H]2C[C@@H](N)CN2C(=O)[C@@H]2C[C@@H](NC(=N)N)CN2)C(=O)Cn2cnc3c(=O)[nH]c(N)nc32)C(=O)NCCN(CC(=O)N[C@@H](CCCCNC(=O)c2cnccn2)C(=O)N[C@@H](CCCCNC(=O)c2ccc(B(O)O)cc2)C(=O)N[C@@H](Cc2ccc(O)cc2)C(N)=O)C(=O)Cn2cnc3c(=O)[nH]c(N)nc32)C(=O)Cn2cnc3c(=O)[nH]c(N)nc32)C1,–
630,N=C(N)N[C@@H]1C[C@@H](C(=O)NCCN(CC(=O)N[C@@H](CCCCNC(=O)c2ccc(B(O)O)cc2)C(=O)N[C@@H](Cc2ccc(O)cc2)C(N)=O)C(=O)Cn2cnc3c(=O)[nH]c(N)nc32)N(C(=O)[C@H](CCCCNC(=O)[C@@H]2C[C@@H](NC(=N)N)CN2C(=O)[C@H]2C[C@@H](NC(=O)[C@@H]3C[C@@H](NC(=N)N)CN3)CN2)NC(=O)[C@@H]2C[C@@H](NC(=N)N)CN2C(=O)[C@H]2C[C@@H](NC(=O)[C@@H]3C[C@@H](NC(=N)N)CN3)CN2)C1,–
400 to 410,N=C(N)N[C@@H]1C[C@@H](C(=O)NCCN(CC(=O)N[C@@H](CCCCNC(=O)c2ccc(B(O)O)cc2)C(=O)N[C@@H](Cc2ccc(O)cc2)C(N)=O)C(=O)Cn2cnc3c(=O)[nH]c(N)nc32)N(C(=O)[C@H](CCCCNC(=O)[C@@H]2C[C@@H](NC(=N)N)CN2C(=O)[C@@H]2C[C@@H](NC(=N)N)CN2C(=O)[C@H]2C[C@@H](N)CN2)NC(=O)[C@@H]2C[C@@H](NC(=N)N)CN2C(=O)[C@@H]2C[C@@H](NC(=N)N)CN2C(=O)[C@H]2C[C@@H](N)CN2)C1,Kd [2]: 1140 nM; Activity [3]: Active; Kd [4]: 3520 nM; Kd [5]: 1480 nM; Activity [6]: Active; Activity [7]: Active
1300,N=C(N)N[C@@H]1C[C@@H](C(=O)N2C[C@H](NC(=N)N)C[C@H]2C(=O)N[C@@H](CCCCNC(=O)c2cnccn2)C(=O)N[C@@H](Cc2ccc(O)cc2)C(N)=O)N(C(=O)[C@H](CCCCNC(=O)[C@H](CCCCNC(=O)c2cnccn2)NC(=O)[C@H]2C[C@@H](NC(=O)[C@@H]3C[C@@H](NC(=N)N)CN3)CN2)NC(=O)[C@H](CCCCNC(=O)c2cnccn2)NC(=O)[C@H]2C[C@@H](NC(=O)[C@@H]3C[C@@H](NC(=N)N)CN3)CN2)C1,–
1120,N=C(N)N[C@@H]1C[C@@H](C(=O)NCCCC[C@H](NC(=O)[C@@H]2C[C@@H](NC(=N)N)CN2C(=O)[C@H]2C[C@@H](N)CN2C(=O)[C@@H]2C[C@@H](NC(=N)N)CN2)C(=O)N[C@@H](CCCCNC(=O)c2cnccn2)C(=O)N[C@@H](CCCCNC(=O)c2cnccn2)C(=O)NCCN(CC(=O)N[C@@H](Cc2ccc(O)cc2)C(N)=O)C(=O)Cn2cnc3c(=O)[nH]c(N)nc32)N(C(=O)[C@H]2C[C@@H](N)CN2C(=O)[C@@H]2C[C@@H](NC(=N)N)CN2)C1,–
